Structures are written as SMILES. The source made the active and inactive calls. The rule behind the calls is not given here.

Experimental findings from ChEMBL document CHEMBL3272346, “Vinyl ethers of choline and congeners” (1976) are described below.

Test [1] deals with Canis familiaris. In words: Increase in blood pressure in hexamethonium bromide-pretreated anesthetized dog at 0.3 to 0.6 mg/kg. The class given is functional, organism-based. Conditions: Canis lupus familiaris. Put shortly:
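In atropine sulfate-pretreated (0.5 mg/kg) anesthetized dogs, compounds were given intravenously at 0.3 and 0.6 mg/kg. Femoral arterial pressor responses were measured after pretreatment with hexamethonium bromide, 10 mg/kg, given intravenously.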

Test [2] is filed under the species Cavia porcellus. In words: […] at muscarinic acetylcholine receptor in guinea pig ileum assessed as muscle contraction in presence of 0.2 mg/l atropine sulfate. It counts as tissue-based. Put shortly: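 Contractions of a guinea pig ileum segment (animals 300-600 g, tissue taken just before the ileocecal valve) were evoked by added drug. Atropine sulfate was present at 0.2 mg/l to test antagonism of the responses.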

In test [3] the test system is Canis familiaris. In words: Decrease in blood pressure in dog at 1 to 4 ug/kg relative to acetylcholine.
The species named for test [4] is Cavia porcellus. In words: Agonist activity at muscarinic acetylcholine receptor in guinea pig ileum assessed as muscle contraction at 2.5 to 10 ng/ml relative to acetylcholine.
In test [5] the test system is Canis familiaris. In words: Increase in blood pressure in atropine sulfate-pretreated anesthetized dog at 0.3 to 0.6 mg/kg relative to acetylcholine. It counts as functional, Canis lupus familiaris. Particulars: dose mg/kg 0.3-0.6. Put shortly:
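Dogs were pretreated with atropine sulfate (0.5 mg/kg) and given compounds or acetylcholine at 0.3 and 0.6 mg/kg, rapidly into the right femoral vein in randomized order. Pressor responses were recorded from the left femoral artery by transducer. Relative potencies with 95% confidence intervals were calculated by Finney's method on molar cation amounts.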

Test [6] has as its system Canis familiaris. In words: Increase in blood pressure in dog at 0.2 mg/kg. The class given is functional, organism-based. On the set-up: dose 0.2 mg/kg. Conditions: Canis lupus familiaris. Put shortly:
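Dogs anesthetized with barbital sodium (250 mg/kg) and pretreated with atropine sulfate (0.5 mg/kg). Agents given rapidly into the right femoral vein in randomized order. Left femoral arterial pressure recorded by transducer. Pressor responses were also tested after intravenous hexamethonium bromide pretreatment (10 mg/kg). Potency is relative to acetylcholine, computed on molar cation amounts by Finney's method with 95% confidence intervals.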

Test [7] deals with Canis familiaris. In words: Increase in blood pressure in atropine sulfate-pretreated anesthetized dog at 2 mg/kg. The class given is functional, organism-based. Also on record: dose 2 mg/kg. Conditions: Canis lupus familiaris.

In the case of `CCOCC[N+](C)(C)C.[I-]`, the result in test [1] and in test [2] was inactive. The “fold change (FC)” value in test [3] came to 1.03; in test [4], 0.15; in test [5] it was 0.9.
`C=COCC[N+](C)(C)C.[I-]`: the result in test [1] and in test [2] was inactive. The results for the “fold change (FC)” value in test [3], in test [4] and in test [5] were 1.13, 0.09 and 1.93, respectively.
For the compound `CN1C2CCC1CC(OC(=O)C(CO)c1ccccc1)C2` (centres undefined), the outcome in test [6] was Active.
Turning to `C=COCC(C)[N+](C)(C)C.[I-]` (racemic), the result in test [1] and in test [2] was inactive. For the same compound, the “fold change (FC)” value in test [3] amounted to 0.06; in test [4], 0.001; in test [5] it was 3.74.
As for `C=COC(C)C[N+](C)(C)C.[I-]` (racemic), the outcome in test [2] and in test [7] was inactive. For the same compound, the “fold change (FC)” value in test [3] was determined as 0.74; in test [4], 0.02.
In the case of `CCOCC(C)[N+](C)(C)C.[I-]` (racemic), the outcome in test [1] and in test [2] was inactive. For the same compound, the “fold change (FC)” value was 0.08 in test [3], 0.003 in test [4] and 1.13 in test [5].
As to `CCOC(C)C[N+](C)(C)C.[I-]` (racemic), the result in test [2] and in test [7] was inactive. Also, the results for the “fold change (FC)” value in test [3] and in test [4] were 0.64 and 0.03, respectively.
